Here are results for four compounds from ChEMBL document CHEMBL3232894, “Discovery of AMG 925, a FLT3 and CDK4 dual kinase inhibitor with preferential affinity for the activated state of FLT3” (J Med Chem, 2014).

Sequence of Cyclin-dependent kinase 4/cyclin D1 (P11802 whole entry): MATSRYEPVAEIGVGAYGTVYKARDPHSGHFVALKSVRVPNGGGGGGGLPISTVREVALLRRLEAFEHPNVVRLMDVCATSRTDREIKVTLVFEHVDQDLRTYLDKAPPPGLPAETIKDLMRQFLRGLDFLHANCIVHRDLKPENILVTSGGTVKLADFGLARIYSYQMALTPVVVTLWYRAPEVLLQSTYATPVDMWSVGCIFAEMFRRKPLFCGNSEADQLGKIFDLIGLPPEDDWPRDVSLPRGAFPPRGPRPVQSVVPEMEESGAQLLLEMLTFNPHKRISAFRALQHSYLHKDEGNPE
Sequence of Cyclin-dependent kinase 4/cyclin D1 (P24385 whole entry, further chain): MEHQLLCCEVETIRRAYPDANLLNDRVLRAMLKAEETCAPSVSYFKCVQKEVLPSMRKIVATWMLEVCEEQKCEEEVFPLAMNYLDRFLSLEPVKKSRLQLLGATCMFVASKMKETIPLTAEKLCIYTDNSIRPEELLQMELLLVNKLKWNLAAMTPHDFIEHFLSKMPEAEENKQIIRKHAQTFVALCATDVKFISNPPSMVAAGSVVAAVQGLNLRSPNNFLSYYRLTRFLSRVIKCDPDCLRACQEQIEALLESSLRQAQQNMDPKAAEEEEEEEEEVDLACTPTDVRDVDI
Sequence of Cyclin-dependent kinase 1/cyclin B1 (P06493 whole entry): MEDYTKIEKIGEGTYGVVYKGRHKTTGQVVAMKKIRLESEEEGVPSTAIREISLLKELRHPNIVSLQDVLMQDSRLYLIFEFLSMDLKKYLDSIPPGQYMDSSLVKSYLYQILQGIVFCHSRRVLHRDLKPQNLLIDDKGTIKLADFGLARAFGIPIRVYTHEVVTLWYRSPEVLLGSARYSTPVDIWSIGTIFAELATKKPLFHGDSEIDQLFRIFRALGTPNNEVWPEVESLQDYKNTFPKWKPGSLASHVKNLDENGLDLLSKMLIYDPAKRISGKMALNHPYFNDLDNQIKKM
Sequence of Cyclin-dependent kinase 1/cyclin B1 (P14635 whole entry, further chain): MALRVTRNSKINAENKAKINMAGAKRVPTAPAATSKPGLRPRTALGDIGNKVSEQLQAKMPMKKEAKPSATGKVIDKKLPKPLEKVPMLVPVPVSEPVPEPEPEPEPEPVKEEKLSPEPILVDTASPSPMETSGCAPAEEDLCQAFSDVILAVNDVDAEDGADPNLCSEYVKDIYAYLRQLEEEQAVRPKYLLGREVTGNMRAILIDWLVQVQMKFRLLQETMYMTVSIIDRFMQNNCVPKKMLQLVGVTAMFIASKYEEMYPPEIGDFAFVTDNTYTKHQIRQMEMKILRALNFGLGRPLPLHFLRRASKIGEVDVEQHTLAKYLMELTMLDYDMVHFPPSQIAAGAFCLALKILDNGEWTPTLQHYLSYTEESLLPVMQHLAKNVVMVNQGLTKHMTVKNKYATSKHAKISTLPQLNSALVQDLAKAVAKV

Test system in one data set: not listed separately
Nature of the data set: Drug uptake in CrTac:NCR-Foxn1nu (NCR) nude mouse at 150 mg/kg, po after 3 hrs. Also noted: dose 150 mg/kg, route oral. The following applies: in vivo, read-out: Drug uptake. It counts as ADME, organism-based. In a few lines: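 Total plasma drug concentration in mouse PK studies, taken 3 h after a 150 mg/kg oral dose.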
On to `C[C@H]1CC[C@H](n2c3cnccc3c3cnc(Nc4ccc(N5CCC6(CCC(=O)N6)CC5)cn4)nc32)CC1`, for which the concentration at 3 h stood at 14.7 µM.

`C[C@H]1CC[C@H](n2c3cnccc3c3cnc(Nc4ccc(N5CCN(C(=O)CO)CC5)nn4)nc32)CC1`: the concentration at 3 h was found to be 10.9 µM.

For `C[C@H]1CC[C@H](n2c3cnccc3c3cnc(Nc4ccc(N5CCC6(CC5)CCS(=O)(=O)C6)nn4)nc32)CC1`, the concentration at 3 h was 11.6 µM.

In the next data set the test system is MOLM-13. Nature of the data set: cells. Particulars: Homo sapiens.
One may read the IC50 as the concentration that inhibits the measured activity by half. Consider `CC(=O)c1c(C)c2cnc(Nc3ccc(N4CCNCC4)cn3)nc2n(C2CCCC2)c1=O` [PALBOCICLIB], for which it took 96 nM to reach half-maximal inhibition (IC50).

The next data set addresses T1, Receptor-type tyrosine-protein kinase FLT3 (Homo sapiens, UniProt P36888).
T1 sequence (P36888 whole entry): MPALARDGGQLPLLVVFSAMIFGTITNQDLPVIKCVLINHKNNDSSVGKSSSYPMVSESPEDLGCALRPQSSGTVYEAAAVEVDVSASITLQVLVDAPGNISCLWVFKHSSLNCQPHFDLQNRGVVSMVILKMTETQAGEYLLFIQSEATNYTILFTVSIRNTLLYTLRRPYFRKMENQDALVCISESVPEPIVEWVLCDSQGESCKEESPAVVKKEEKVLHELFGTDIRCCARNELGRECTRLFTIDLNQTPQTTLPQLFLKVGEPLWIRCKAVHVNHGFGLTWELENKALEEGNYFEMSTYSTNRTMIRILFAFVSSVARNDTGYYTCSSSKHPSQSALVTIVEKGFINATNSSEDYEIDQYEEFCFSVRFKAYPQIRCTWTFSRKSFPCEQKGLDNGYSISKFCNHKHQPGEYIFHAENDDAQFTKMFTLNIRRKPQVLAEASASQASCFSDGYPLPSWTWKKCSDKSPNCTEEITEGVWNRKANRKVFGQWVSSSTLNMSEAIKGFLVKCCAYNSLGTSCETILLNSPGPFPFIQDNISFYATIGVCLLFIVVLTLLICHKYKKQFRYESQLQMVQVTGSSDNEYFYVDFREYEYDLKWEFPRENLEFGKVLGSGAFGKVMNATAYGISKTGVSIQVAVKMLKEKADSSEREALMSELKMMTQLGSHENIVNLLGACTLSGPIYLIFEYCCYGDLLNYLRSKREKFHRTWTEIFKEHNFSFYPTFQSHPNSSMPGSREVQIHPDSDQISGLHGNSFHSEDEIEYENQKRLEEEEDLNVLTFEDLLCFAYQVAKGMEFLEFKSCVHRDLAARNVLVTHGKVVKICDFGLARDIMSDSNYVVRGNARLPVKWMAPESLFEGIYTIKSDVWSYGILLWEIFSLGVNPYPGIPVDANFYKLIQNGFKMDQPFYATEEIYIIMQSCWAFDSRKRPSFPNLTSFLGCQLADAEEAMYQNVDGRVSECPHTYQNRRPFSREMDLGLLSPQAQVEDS
The data set is described as follows: Inhibition of GST-fused human FLT3 cytoplasmic domain (amino acids 564 to 993) using Ulight-JAK1 as substrate after 1 hr by TR-FRET assay.
Details: not given
In the case of `C[C@H]1CC[C@H](n2c3cnccc3c3cnc(Nc4ccc(N5CCC6(CCC(=O)N6)CC5)cn4)nc32)CC1`, the IC50 is 3 nM.

Compound `C[C@H]1CC[C@H](n2c3cnccc3c3cnc(Nc4ccc(N5CCN(C(=O)CO)CC5)nn4)nc32)CC1` showed an IC50 of 8 nM.

The compound `C[C@H]1CC[C@H](n2c3cnccc3c3cnc(Nc4ccc(N5CCC6(CC5)CCS(=O)(=O)C6)nn4)nc32)CC1` displayed an IC50 of 5 nM.

Another data set has as its target Cyclin-dependent kinase 1/cyclin B1 (Homo sapiens, UniProt P06493). Nature of the data set: Inhibition of CDK1/cyclin B (unknown origin) using histone H1 as substrate after 60 mins by scintillation counting analysis in presence of [r-33P]ATP. The data set is classed as protein-complex assay.
Details: not given
For the compound `C[C@H]1CC[C@H](n2c3cnccc3c3cnc(Nc4ccc(N5CCC6(CCC(=O)N6)CC5)cn4)nc32)CC1`, the IC50 was found to be 1770 nM.

Consider `C[C@H]1CC[C@H](n2c3cnccc3c3cnc(Nc4ccc(N5CCN(C(=O)CO)CC5)nn4)nc32)CC1`, for which the IC50 was 1050 nM.

As for `C[C@H]1CC[C@H](n2c3cnccc3c3cnc(Nc4ccc(N5CCC6(CC5)CCS(=O)(=O)C6)nn4)nc32)CC1`, the IC50 was determined as 1630 nM.

Test system in another data set: not listed separately
The data set is described as follows: Clearance in iv dosed rat. The data set is classed as ADME, organism-based. Particulars: in vivo. The gist of the method: (§1)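 Intravenous and oral (gavage, solution) PK in rat, dog and cynomolgus monkey. The rat vehicle for both routes was water/acetate/tween at pH 4, 96/3/1 (v/v/v). Dog and monkey iv doses used 40% PG aqueous solution at pH 2, and their oral doses used 20% captisol aqueous solution.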
The clearance is the rate of elimination divided by the concentration. Compound `C[C@H]1CC[C@H](n2c3cnccc3c3cnc(Nc4ccc(N5CCC6(CCC(=O)N6)CC5)cn4)nc32)CC1` showed a clearance of 21.7 mL/min/kg.

Regarding `C[C@H]1CC[C@H](n2c3cnccc3c3cnc(Nc4ccc(N5CCN(C(=O)CO)CC5)nn4)nc32)CC1`, the clearance is 2 mL/min/kg.

`C[C@H]1CC[C@H](n2c3cnccc3c3cnc(Nc4ccc(N5CCC6(CC5)CCS(=O)(=O)C6)nn4)nc32)CC1` gave a clearance of 9 mL/min/kg.

Test system in another data set: not listed separately
The data set is described as follows: Antiproliferative activity against Rb-negative human MDA-MB-436 cells assessed as incorporation of [3H]thymidine into DNA after 72 hrs by beta-plate counting analysis. The data set is classed as functional.
Details: not given
As to `C[C@H]1CC[C@H](n2c3cnccc3c3cnc(Nc4ccc(N5CCC6(CCC(=O)N6)CC5)cn4)nc32)CC1`, the IC50 stood at 7230 nM.

Take `C[C@H]1CC[C@H](n2c3cnccc3c3cnc(Nc4ccc(N5CCN(C(=O)CO)CC5)nn4)nc32)CC1`: the IC50 worked out at 1190 nM.

For `C[C@H]1CC[C@H](n2c3cnccc3c3cnc(Nc4ccc(N5CCC6(CC5)CCS(=O)(=O)C6)nn4)nc32)CC1`, the IC50 stood at 10000 nM.

Another data set has as its target Cyclin-dependent kinase 4/cyclin D1 (Homo sapiens, UniProt P11802). Nature of the data set: Inhibition of CDK4/cyclin D1 (unknown origin) using Rb as substrate after 60 mins by scintillation counting analysis in presence of [r-33P]ATP. The data set is classed as protein-complex assay.
Details: not given
Turning to `C[C@H]1CC[C@H](n2c3cnccc3c3cnc(Nc4ccc(N5CCC6(CCC(=O)N6)CC5)cn4)nc32)CC1`, the IC50 was determined as 3 nM.

Turning to `C[C@H]1CC[C@H](n2c3cnccc3c3cnc(Nc4ccc(N5CCN(C(=O)CO)CC5)nn4)nc32)CC1`, the IC50 was determined as 3 nM.

As for `C[C@H]1CC[C@H](n2c3cnccc3c3cnc(Nc4ccc(N5CCC6(CC5)CCS(=O)(=O)C6)nn4)nc32)CC1`, the IC50 was found to be 4 nM.

A further data set has as its system U-937. The data set is described as follows: Induction of apoptosis in human U937 cells harboring wild type FLT3 at 1 uM after 48 hrs by Annexin V/Sytox Green staining based flow cytometry. The data set is classed as functional.
Details: not given
In a few lines: (§2)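 MOLM13, sorafenib-resistant MOLM13 and U937 cells were each exposed to compound at 1 μM for 48 h. Cells were then stained with Annexin V/Sytox Green and analysed by flow cytometry. Readout is apoptotic cells as a percentage of all cells analysed.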
On the technique in general: In flow cytometry, cells or beads pass a laser one at a time.
`CC(=O)c1c(C)c2cnc(Nc3ccc(N4CCNCC4)cn3)nc2n(C2CCCC2)c1=O` [PALBOCICLIB] yielded an Activity of 9.09%.

Test system in another data set: not listed separately
Nature of the data set: Oral bioavailability in rat. The data set is classed as ADME, organism-based. The following applies: in vivo. The gist of the method: as §1
For orientation: bioavailability means dose-corrected exposure relative to a reference, in per cent. A lower bioavailability goes with poor availability. As to `C[C@H]1CC[C@H](n2c3cnccc3c3cnc(Nc4ccc(N5CCC6(CCC(=O)N6)CC5)cn4)nc32)CC1`, the bioavailability turned out to be 48%.

In the case of `C[C@H]1CC[C@H](n2c3cnccc3c3cnc(Nc4ccc(N5CCN(C(=O)CO)CC5)nn4)nc32)CC1`, the bioavailability came out at 22%.

In the case of `C[C@H]1CC[C@H](n2c3cnccc3c3cnc(Nc4ccc(N5CCC6(CC5)CCS(=O)(=O)C6)nn4)nc32)CC1`, the bioavailability came out at 38%.

For the next data set, the system named is MOLM-13. Nature of the data set: Antiproliferative activity against human MOLM13 cells harboring FLT3 ITD mutant assessed as incorporation of [3H]thymidine into DNA after 72 hrs by beta-plate counting analysis. The data set is classed as functional, cell-based.
Details: not given
`C[C@H]1CC[C@H](n2c3cnccc3c3cnc(Nc4ccc(N5CCC6(CCC(=O)N6)CC5)cn4)nc32)CC1`: the half-inhibitory concentration (IC50) stood at 21 nM.

For the compound `CC(=O)c1c(C)c2cnc(Nc3ccc(N4CCNCC4)cn3)nc2n(C2CCCC2)c1=O` [PALBOCICLIB], the half-inhibitory concentration (IC50) turned out to be 96 nM.

Consider `C[C@H]1CC[C@H](n2c3cnccc3c3cnc(Nc4ccc(N5CCN(C(=O)CO)CC5)nn4)nc32)CC1`, for which the IC50 is 37 nM.

Turning to `C[C@H]1CC[C@H](n2c3cnccc3c3cnc(Nc4ccc(N5CCC6(CC5)CCS(=O)(=O)C6)nn4)nc32)CC1`, the IC50 was 32 nM.

The test system of a further data set is COLO 205. The data set is described as follows: Antiproliferative activity against Rb-positive human COLO205 cells assessed as incorporation of [14C]thymidine into DNA after 72 hrs by beta-plate counting analysis.
Details: not given
Turning to `C[C@H]1CC[C@H](n2c3cnccc3c3cnc(Nc4ccc(N5CCC6(CCC(=O)N6)CC5)cn4)nc32)CC1`, the IC50 was determined as 31 nM.

Turning to `CC(=O)c1c(C)c2cnc(Nc3ccc(N4CCNCC4)cn3)nc2n(C2CCCC2)c1=O` [PALBOCICLIB], the IC50 was determined as 36 nM.

Regarding `C[C@H]1CC[C@H](n2c3cnccc3c3cnc(Nc4ccc(N5CCN(C(=O)CO)CC5)nn4)nc32)CC1`, the IC50 is 31 nM.

In the case of `C[C@H]1CC[C@H](n2c3cnccc3c3cnc(Nc4ccc(N5CCC6(CC5)CCS(=O)(=O)C6)nn4)nc32)CC1`, the IC50 was 38 nM.

In another data set the test system is U-937. Nature of the data set: Antiproliferative activity against human U937 cells assessed as incorporation of [3H]thymidine into DNA after 72 hrs by beta-plate counting analysis.
Details: not given
`CC(=O)c1c(C)c2cnc(Nc3ccc(N4CCNCC4)cn3)nc2n(C2CCCC2)c1=O` [PALBOCICLIB]: the IC50 stood at 140 nM.

The subject of a further data set is MOLM-13. The data set is described as follows: Induction of apoptosis in human MOLM13 cells harboring FLT3 ITD mutant at 1 uM after 48 hrs by Annexin V/Sytox Green staining based flow cytometry. It counts as functional.
Details: not given
The gist of the method:
as §2
In turn, `CC(=O)c1c(C)c2cnc(Nc3ccc(N4CCNCC4)cn3)nc2n(C2CCCC2)c1=O` [PALBOCICLIB] gave an Activity of 16.95%.

The subject of the next data set is MOLM-13. Nature of the data set: Induction of apoptosis in sorafenib-resistant human MOLM13 cells harboring FLT3 ITD+D835Y mutant at 1 uM after 48 hrs by Annexin V/Sytox Green staining based flow cytometry. The data set is classed as functional.
Details: not given
In a few lines: as §2
Compound `CC(=O)c1c(C)c2cnc(Nc3ccc(N4CCNCC4)cn3)nc2n(C2CCCC2)c1=O` [PALBOCICLIB] yielded an Activity of 8.35%.
